Measurements published in PubChem BioAssay.
Active and inactive are the calls of the source.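 How the source made its calls, unless noted: active means NADPH fluorescence slope more negative than the mean of all samples by about 3 SD, 99.7% confidence; inactive means the rest.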

Legend:
[1] = inhibitors of TNFa-induced NFkB p65 translocation, primary screen, imaging, HUVEC, MLSMR starter and 10KST1 sets (AID 438;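 active means inhibition above 20% together with a positive visual image hit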;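 further: compound added about 3h40 before a 20 min TNFalpha stimulation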;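 on inhibition: signal is the nuclear over cytoplasmic p65 intensity ratio per well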); details: HUVEC TNFa-induced p65 nuclear translocation; cell count: measured here: nuclei count (cytotoxicity indicator), at 2.08 µM; inhibition: at 2 µM, stronger effect = higher value, 0% TNFa-plus-vehicle, 100% no-TNFa wells
[2] = endothelial E-selectin expression blockers – imaging, HUVEC, immunofluorescence, MLSMR starter and 10KST1 sets, primary screen (AID 487;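 active means visually confirmed hit in the image check and inhibition above 20%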;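 on inhibition: signal is fraction of cell area covered by stained E-selectin grains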;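 on nuclei count: 100% = median nuclei count of all wells on the same plate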); details: HUVEC TNFalpha-induced E-selectin immunofluorescence imaging, at 2 µM; inhibition: stronger effect = higher value; nuclei count: measured here: cell number, toxicity
[3] = Primary imaging screen for DUSP6 inhibitors that restore phospho-Erk in transfected HeLa cells, chemical complementation (AID 609;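 active means compounds giving at least 50% inhibition in the cell-based MKP-3 phosphatase rescue imaging test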;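 on inhibition: phospho-Erk level distribution per well compared with pooled transfected vehicle control wells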); details: HeLa MKP-3 transfected, phospho-Erk imaging KS statistic, at 10 µM, cells stimulated with TPA for 15 min
[4] = molecular target: Dual specificity protein phosphatase 6 (Homo sapiens) (UniProt Q16828); test: as above; details: HeLa MKP-3 transfected, phospho-Erk imaging KS statistic; at 10 µM; stronger effect = higher value; cells stimulated with TPA for 15 min
Sequence of Dual specificity protein phosphatase 6 (Homo sapiens) (Q16828 whole entry, looked up): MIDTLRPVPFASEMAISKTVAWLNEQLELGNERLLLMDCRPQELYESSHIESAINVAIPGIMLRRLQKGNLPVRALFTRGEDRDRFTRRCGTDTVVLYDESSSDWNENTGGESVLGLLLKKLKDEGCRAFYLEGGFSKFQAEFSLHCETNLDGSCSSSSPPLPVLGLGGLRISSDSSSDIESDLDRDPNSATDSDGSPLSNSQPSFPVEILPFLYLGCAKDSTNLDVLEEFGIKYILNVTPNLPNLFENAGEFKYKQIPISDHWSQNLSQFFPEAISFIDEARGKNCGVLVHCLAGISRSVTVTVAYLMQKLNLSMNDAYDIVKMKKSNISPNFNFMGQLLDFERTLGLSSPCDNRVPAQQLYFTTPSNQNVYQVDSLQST

[5] = molecular target: Voltage-gated potassium channel subunit beta-2 (Rattus norvegicus) (UniProt P62483); test: inhibitors of rat Kvbeta2 reductase activity – biochemical, NADPH fluorescence, primary screen (AID 622;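 active means fluorescence slope higher than the sample average by over 3 SD, cut at about -0.22 in these data, passing the limit was not always enough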;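 further: slope of raw intensity against log time taken from 70 to 1610 s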); details: recombinant KvBeta, 4-cyanobenzaldehyde reduction, at 10 µM, stronger effect = higher value
Sequence of Voltage-gated potassium channel subunit beta-2 (Rattus norvegicus) (P62483 whole entry, looked up): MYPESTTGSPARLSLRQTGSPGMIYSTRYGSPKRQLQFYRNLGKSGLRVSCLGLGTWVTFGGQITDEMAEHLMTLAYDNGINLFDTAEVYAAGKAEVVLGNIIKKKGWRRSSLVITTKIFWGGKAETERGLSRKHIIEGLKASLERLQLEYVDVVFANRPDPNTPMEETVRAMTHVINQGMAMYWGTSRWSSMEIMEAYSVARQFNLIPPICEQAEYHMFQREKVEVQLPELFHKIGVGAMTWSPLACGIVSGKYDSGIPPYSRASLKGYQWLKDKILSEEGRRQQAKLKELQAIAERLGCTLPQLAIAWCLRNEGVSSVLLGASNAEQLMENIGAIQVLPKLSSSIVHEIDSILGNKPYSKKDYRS

[6] = molecular target: Voltage-gated potassium channel subunit beta-2 (Rattus norvegicus) (UniProt P62483); test: enhancers of rat Kvbeta2 NADPH turnover – biochemical, NADPH fluorescence, primary screen (AID 623); details: Recombinant KvBeta, NADPH fluorescence decrease slope, 10 min; at 10 µM; stronger effect = lower value;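 further: fluorescence intensity change per second fitted from 20 to 320 s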
[7] = molecular target: Alpha-2C adrenergic receptor (Homo sapiens) (UniProt P18825); test: compounds altering alpha2C-coupled GIRK flux – cell-based, HEK293 alpha2C/GIRK1/2, thallium flux, primary screen (AID 624;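 active means fluorescence slope after compound addition differing from the mean of all screened samples at 99.7% confidence, in either direction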;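 further: slope of fluorescence ratio to pre-addition baseline per second over 15 to 24 s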); details: thallium flux BTC fluorescence, at 10 µM, actives lie on both sides
Sequence of Alpha-2C adrenergic receptor (Homo sapiens) (P18825 whole entry, looked up): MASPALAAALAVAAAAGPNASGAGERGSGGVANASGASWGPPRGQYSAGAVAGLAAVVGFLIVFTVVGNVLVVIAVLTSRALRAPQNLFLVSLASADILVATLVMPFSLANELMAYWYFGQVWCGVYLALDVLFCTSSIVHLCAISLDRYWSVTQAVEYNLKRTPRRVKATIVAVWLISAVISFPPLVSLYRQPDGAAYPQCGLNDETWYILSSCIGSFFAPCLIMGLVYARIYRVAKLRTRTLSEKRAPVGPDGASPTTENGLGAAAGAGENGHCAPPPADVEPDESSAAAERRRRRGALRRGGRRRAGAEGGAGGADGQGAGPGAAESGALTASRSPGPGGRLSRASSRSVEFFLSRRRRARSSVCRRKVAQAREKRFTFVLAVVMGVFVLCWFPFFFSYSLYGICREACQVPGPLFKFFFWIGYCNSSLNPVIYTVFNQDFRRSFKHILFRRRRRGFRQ

[8] = inhibitors of larval lipid processing in zebrafish, primary screen, whole organism, PED6 fluorescence, gall bladder and intestine (AID 686;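 active means a full or partial loss of lipid-probe fluorescence in the fish gall bladder, intestine or both, judged by eye; inactive means no fluorescence loss, or compound toxic to the fish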;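 further: larvae 5 to 7 days old with five fish per well; signal comes from phospholipase A2 cleavage of quenched PED6 carried via bile; overnight exposure to compound and PED6 before scoring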); details: Zebrafish larvae PED6 lipid processing, fluorescence scoring; screened at 20 µM (by protocol)
In short: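 Doses: 20 µM single dose. Test system: live zebrafish larvae aged 5-7 days, whole organism. Quantity: five larvae per well. Measured by: By-eye fluorescence microscopy. Reagent: ingested quenched lipid PED6 at 100 nM. Read-out: visual per-well fluorescence inhibition score. Times: overnight exposure of larvae to compound plus PED6.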

[9] = loss of swimming-algae plug formation – whole organism, Chlamydomonas reinhardtii, WT vs cilia-less mutant, absorbance, 96-well, primary screen (AID 463189;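 active means inhibition at or above 50% relative to wild type and mutant plate controls; inactive means inhibition below 50%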;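 further: 0% = wild type cc124 cells in DMSO and 100% = ciliumless bld1 mutant cells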); details: Chlamydomonas reinhardtii gravitaxis, OD600 absorbance, 2 days; at 10 µM; stronger effect = higher value
[10] = measured here: cell density z-score
[11] = measured here: nuclear c-Myc green intensity z-score
[12] = measured here: nuclear pErk red intensity z-score, stronger effect = higher value

Structure (SMILES) | cell count [1] | inhibition [1] | inhibition [2] | nuclei count [2] | z-score [3, 10] | z-score [3, 11] | z-score [3, 12] | inhibition [4] | fluorescence slope [5] | NADPH fluorescence slope [6] | slope [7] | outcome [8] | inhibition [9]
Cc1ccc(C)n1Cc1ccc(C(=O)O)cc1 | 645 | 1.9% (inactive) | -32.8% (inactive) | 154% | 1.01 | 0.014 | -0.0334 | -6.86% (inactive) | -0.401 (inactive) | -4.4e-05 (inactive) | 0.00514 (inactive) | inactive | -3.17% (inactive)
CCOC(=O)c1c(C)n(C)c2ccc(OC)c(NC(=O)CN3CCCCC3)c12 | 343 | -2.7% (inactive) | -15% (inactive) | 132% | -1.53 | -1.22 | 2.07 | -6.59% (inactive) | -0.46 (inactive) | -0.000136 (inactive) | 0.00641 (inactive) | inactive | -10.1% (inactive)
Oc1ccccc1CNn1cnnc1 | 563 | -0.7% (inactive) | -6.7% (inactive) | 168% | -0.0903 | -0.194 | 0.333 | -3.5% (inactive) | -0.324 (inactive) | 1.4e-05 (inactive) | 0.00654 (inactive) | inactive | 18.3% (inactive)
O=CNC(=O)c1ccccc1C(=O)O | 545 | -5.9% (inactive) | -60.7% (inactive) | 162% | 1.01 | -0.571 | -1.1 | 11.9% (inactive) | -0.522 (inactive) | -2.4e-05 (inactive) | 0.00526 (inactive) | inactive | 28.5% (inactive)
O=C(c1ccco1)N1CCN(CCOCCOc2cccc3ccccc23)CC1 | 473 | -5.4% (inactive) | -81.6% (inactive) | 121% | -1.67 | -0.183 | 1.98 | -2.07% (inactive) | -0.504 (inactive) | -0.000107 (inactive) | 0.00477 (inactive) | inactive | 16.4% (inactive)
COc1ccc(CN2CCC(=O)NC2=O)cc1 | 670 | -14.7% (inactive) | -450% (inactive) | 162% | 0.756 | -1.36 | 0.0301 | 9.39% (inactive) | -0.502 (inactive) | -3.7e-05 (inactive) | 0.00539 (inactive) | inactive | 2.33% (inactive)
CC1CN(c2oc(-c3ccccc3Cl)nc2C#N)CC(C)O1 (stereo unspecified) | 355 | -5.2% (inactive) | -154% (inactive) | 83.5% | -0.0257 | -0.411 | -1.37 | -0.159% (inactive) | -0.433 (inactive) | -9.2e-06 (inactive) | 0.00575 (inactive) | inactive | -9.38% (inactive)
CC1(C)Cc2c(sc3nc4n(c(=N)c23)CCC4)CO1 | 678 | -24.9% (inactive) | -38.1% (inactive) | 164% | -0.552 | 1.24 | 2.19 | -13.9% (inactive) | -0.416 (inactive) | -4.6e-05 (inactive) | 0.00517 (inactive) | inactive | -6.56% (inactive)
Cc1ccc(C2C(C(=O)c3cc4ccccc4o3)=C(O)C(=O)N2CCCN(C)C)cc1 (stereo unspecified) | 445 | -4.5% (inactive) | -30.5% (inactive) | 161% | -0.136 | -1.28 | 0.773 | -2.91% (inactive) | -0.414 (inactive) | -4.9e-05 (inactive) | 0.00603 (inactive) | inactive | -1.22% (inactive)
O=C(CCN1CCCCC1)Nc1cccc(Cl)c1 | 336 | -14.7% (inactive) | -49.9% (inactive) | 138% | -1.72 | 0.965 | 0.516 | -3.5% (inactive) | -0.42 (inactive) | -0.000129 (inactive) | 0.0069 (inactive) | inactive | -5.09% (inactive)
CCOC(=O)c1n[nH]c2ccccc12 | 354 | -6.3% (inactive) | -168% (inactive) | 110% | 0.791 | -0.274 | -1.01 | 6.04% (inactive) | -0.399 (inactive) | 1.6e-05 (inactive) | 0.00468 (inactive) | inactive | -13% (inactive)
CCCOc1ccc(/C(O)=C2/C(=O)C(=O)N(CCN3CCOCC3)C2c2ccccc2)cc1 (stereo unspecified) | 365 | -10.5% (inactive) | -132% (inactive) | 144% | -0.109 | 0.153 | 0.743 | -0.159% (inactive) | -0.426 (inactive) | -6.6e-05 (inactive) | 0.00576 (inactive) | inactive | -3.19% (inactive)
CCCOc1ccc(N2C(=O)CC(N(CCC)C(=O)CCC(=O)O)C2=O)cc1 (stereo unspecified) | 468 | -11.6% (inactive) | -161% (inactive) | 204% | -1.24 | -0.331 | -0.093 | 7.7% (inactive) | -0.384 (inactive) | -9.2e-06 (inactive) | 0.00456 (inactive) | inactive; toxic | 11.3% (inactive)
CCCCC(C(=O)O)C(C)CC(=O)Nc1cccc(C(=O)O)c1 (stereo unspecified) | 630 | -4.4% (inactive) | -102% (inactive) | 176% | 0.159 | -1.73 | 0.323 | 18.6% (inactive) | -0.486 (inactive) | -0.000152 (inactive) | 0.00384 (inactive) | inactive | 0.959% (inactive)
CCN(CC)CCNc1nc(-c2ccco2)c2c(c1C#N)CC(C)(C)OC2 | 580 | -4.5% (inactive) | 12.3% (inactive) | 110% | 0.832 | 0.195 | 0.416 | 9.82% (inactive) | -0.379 (inactive) | 1.9e-06 (inactive) | 0.00425 (inactive) | inactive | 47.8% (inactive)
CCOC(=O)C1Cc2c([nH]c3ccccc23)C(C)N1 (stereo unspecified) | 640 | -12.2% (inactive) | -61.9% (inactive) | 176% | -0.293 | -0.384 | -0.135 | -18.6% (inactive) | -0.422 (inactive) | -5.9e-05 (inactive) | 0.00514 (inactive) | inactive | -12.3% (inactive)
CN(C)c1ccc(C=NCCC2(O)CCOC(C)(C)C2)cc1 (stereo unspecified) | 326 | -27% (inactive) | -218% (inactive) | 173% | -0.673 | -1.17 | -0.362 | 8.76% (inactive) | -0.416 (inactive) | -0.000167 (inactive) | 0.00576 (inactive) | inactive | -4.27% (inactive)
COc1ccc(OC)c(NC(=O)CSc2nnc(-c3ccco3)n2-c2ccc(C(=O)O)cc2)c1 | 494 | -27.8% (inactive) | -97.7% (inactive) | 158% | 0.414 | -0.401 | -0.476 | 11.9% (inactive) | -0.505 (inactive) | -3.4e-05 (inactive) | 0.00721 (inactive) | inactive | 2.3% (inactive)
CC1(C)CC(=O)C(CCCN2C(=O)c3ccccc3C2=O)C(=O)C1 | 527 | 0.1% (inactive) | 10.1% (inactive) | 93.2% | -0.253 | 0.312 | -1.11 | -5.26% (inactive) | -0.379 (inactive) | -1.5e-05 (inactive) | 0.00431 (inactive) | inactive | 18% (inactive)
COc1ccccc1-c1nnc2sc(C3CCCCC3)nn12 | 531 | -12.5% (inactive) | -318% (inactive) | 161% | -0.671 | 0.45 | 0.848 | -0.674% (inactive) | -0.405 (inactive) | -0.000298 (inactive) | 0.00423 (inactive) | active; no signal in intestine only | 11.6% (inactive)
N#CC1=C(SCC(=O)c2ccc(Cl)cc2)NC2=C(C(=O)CCC2)C1c1ccco1 (stereo unspecified) | 362 | -6.1% (inactive) | -118% (inactive) | 147% | 1.13 | -0.168 | -0.867 | 9.42% (inactive) | -0.422 (inactive) | -0.000127 (inactive) | 0.00564 (inactive) | active; weak signal in gallbladder and intestine | 13.1% (inactive)
CCCSc1nnc2n(-c3ccccc3OC)c(=O)c3c4c(sc3n12)CCC4 | 523 | -14.8% (inactive) | -63.5% (inactive) | 171% | 1.08 | -1.06 | -0.347 | 7.73% (inactive) | -0.358 (inactive) | -3.5e-05 (inactive) | 0.00552 (inactive) | inactive | 11.2% (inactive)
c1ccc(N2CCN(c3nc(-c4ccccn4)nc4ccccc34)CC2)cc1 | 493 | -5.1% (inactive) | 22.4% (inactive) | 86.2% | -1.22 | 1.7 | 1.08 | -5.26% (inactive) | -0.413 (inactive) | -7.9e-05 (inactive) | 0.0043 (inactive) | inactive | 106% (active)
O=c1[nH]c(=O)n(Cc2ccco2)c2c1C(C(F)(F)F)(C(F)(F)F)N=C(c1ccco1)N2 | 505 | -2.5% (inactive) | -212% (inactive) | 132% | -0.683 | -0.978 | -0.242 | 1.75% (inactive) | -0.502 (inactive) | -5.4e-05 (inactive) | 0.00631 (inactive) | inactive | -4.12% (inactive)
CC(=O)C(=[N+]=[N-])C(=O)NCc1ccccc1 | 474 | -11.6% (inactive) | -71.5% (inactive) | 95.4% | 0.378 | -1.15 | 0.485 | 5.95% (inactive) | -0.518 (inactive) | -4e-05 (inactive) | 0.00636 (inactive) | inactive | 24.1% (inactive)
Cc1ccc(OCC(=O)N2CCC(N3CCCCCC3)CC2)cc1 | 387 | -12% (inactive) | -349% (inactive) | 176% | -0.193 | 0.541 | -0.692 | 9.39% (inactive) | -0.391 (inactive) | -2.1e-05 (inactive) | 0.00447 (inactive) | inactive | 4.12% (inactive)
COc1ccc(C2CC(C(F)(F)F)n3ncc(C(=O)Nc4cccc(O)c4)c3N2)cc1OC (stereo unspecified) | 494 | -6.1% (inactive) | -14.4% (inactive) | 119% | -0.0495 | 0.084 | -0.887 | 1.75% (inactive) | -0.483 (inactive) | -0.00017 (inactive) | 0.0043 (inactive) | active; weak signal in gallbladder and intestine | -4.48% (inactive)
